Consider eight molecules from ChEMBL document CHEMBL3414543, “Novel series of benzoquinones with high potency against 5-lipoxygenase in human polymorphonuclear leukocytes” (Eur J Med Chem, 2015).

pIC50: −log10 of the molar value.

Assay [1] has as its target T1, Polyunsaturated fatty acid 5-lipoxygenase (Homo sapiens) (UniProt P09917).
T1 sequence (whole entry): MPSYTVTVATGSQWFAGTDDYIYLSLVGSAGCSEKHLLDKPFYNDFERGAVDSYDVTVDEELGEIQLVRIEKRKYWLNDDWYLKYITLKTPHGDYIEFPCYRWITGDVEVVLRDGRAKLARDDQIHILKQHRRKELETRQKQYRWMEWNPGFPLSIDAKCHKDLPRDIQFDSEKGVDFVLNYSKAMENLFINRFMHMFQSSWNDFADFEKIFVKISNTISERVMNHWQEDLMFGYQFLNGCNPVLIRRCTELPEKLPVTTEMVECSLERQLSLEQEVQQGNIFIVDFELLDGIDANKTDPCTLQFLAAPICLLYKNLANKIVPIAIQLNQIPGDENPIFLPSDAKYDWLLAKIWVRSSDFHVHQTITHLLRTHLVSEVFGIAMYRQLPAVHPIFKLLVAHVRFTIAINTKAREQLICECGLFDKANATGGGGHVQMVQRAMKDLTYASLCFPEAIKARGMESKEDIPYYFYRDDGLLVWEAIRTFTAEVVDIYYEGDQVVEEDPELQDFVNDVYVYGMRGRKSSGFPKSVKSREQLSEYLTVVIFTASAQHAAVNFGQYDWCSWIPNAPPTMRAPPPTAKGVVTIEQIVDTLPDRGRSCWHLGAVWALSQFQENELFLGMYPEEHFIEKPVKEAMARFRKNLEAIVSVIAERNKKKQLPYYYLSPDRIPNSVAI
Description: Inhibition of 5-LOX in A23187-stimulated human blood PMNL assessed as remaining activity by measuring lipoxygenase products formation at 10 uM in presence of arachidonic acid pre-incubated for 15 mins followed by stimulation with A23187 for 10 mins by RP-HPLC based cell based assay. An outline of the steps:
(§1)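 Human PMNL (5 × 10⁶ in 1 ml PBS pH 7.4, 1 mg/ml glucose, 1 mM CaCl₂), preincubated 15 min at 37 °C with compound or 0.1% DMSO, then stimulated 10 min at 37 °C with A23187, with or without AA. 5-LO products measured. Values are mean ± S.E. of 3–4 independent experiments. IC₅₀ read graphically from 4–5 concentrations.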

Assay [2] deals with T2, Polyunsaturated fatty acid lipoxygenase ALOX12 (Homo sapiens) (UniProt P18054).
T2 sequence (whole entry): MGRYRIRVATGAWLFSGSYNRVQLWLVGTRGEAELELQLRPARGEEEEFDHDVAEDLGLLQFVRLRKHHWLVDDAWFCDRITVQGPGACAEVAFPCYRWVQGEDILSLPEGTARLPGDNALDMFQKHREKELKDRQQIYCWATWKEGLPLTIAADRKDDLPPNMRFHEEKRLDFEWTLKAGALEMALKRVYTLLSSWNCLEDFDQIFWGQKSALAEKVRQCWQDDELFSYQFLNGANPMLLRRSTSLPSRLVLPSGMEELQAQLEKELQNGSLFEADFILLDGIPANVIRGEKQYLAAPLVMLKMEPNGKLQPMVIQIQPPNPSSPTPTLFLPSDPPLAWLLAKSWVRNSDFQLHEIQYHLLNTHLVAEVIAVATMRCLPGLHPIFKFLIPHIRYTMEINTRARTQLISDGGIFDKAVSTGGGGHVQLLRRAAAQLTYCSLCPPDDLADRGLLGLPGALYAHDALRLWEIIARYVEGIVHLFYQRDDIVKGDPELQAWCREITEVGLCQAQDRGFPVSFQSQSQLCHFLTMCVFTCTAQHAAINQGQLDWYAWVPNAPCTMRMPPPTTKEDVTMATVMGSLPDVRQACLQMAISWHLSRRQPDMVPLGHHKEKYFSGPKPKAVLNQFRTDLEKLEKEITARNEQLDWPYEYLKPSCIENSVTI
Description: Inhibition of 12-LOX in human blood PMNL assessed as remaining activity by measuring 12-HETE synthesis at 10 uM. An outline of the steps:
(§2)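 PMNL isolated from heparinized blood of fasted healthy donors by dextran sedimentation and Nycoprep centrifugation, with hypotonic lysis of erythrocytes. Cells at 5 × 10⁶ in 1 ml PBS pH 7.4 with 1 mg/ml glucose and 1 mM CaCl₂, preincubated 15 min at 37 °C with compound or 0.1% DMSO vehicle, then stimulated 10 min at 37 °C. 12-HETE or 15-HETE formation measured.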

Assay [3] deals with T1, Polyunsaturated fatty acid 5-lipoxygenase (Homo sapiens). Description: Inhibition of human recombinant 5-LOX expressed in Escherichia coli BL21 assessed as remaining activity at 10 uM incubated for 10 mins in presence of arachidonic acid by RP-HPLC based cell-free assay. An outline of the steps:
(§3)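 Recombinant human 5-LO, semi-purified from a 40,000 × g lysate supernatant on ATP-agarose, diluted in ice-cold PBS with 1 mM EDTA and 1 mM ATP. Preincubated 10 min at 4 °C with compound or 0.1% DMSO, warmed 30 s at 37 °C, then started with 2 mM CaCl₂ plus 20 µM AA. Reaction 10 min at 37 °C, stopped with cold methanol, products by RP-HPLC. IC₅₀ from 4–5 concentrations.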

Assay [4] has the same target. Description: Inhibition of 5-LOX in A23187-stimulated human blood PMNL assessed as remaining activity by measuring lipoxygenase products formation at 10 uM pre-incubated for 15 mins followed by stimulation with A23187 for 10 mins by RP-HPLC based cell based assay. In a few lines:
as §1

Assay [5] addresses T3, Polyunsaturated fatty acid lipoxygenase ALOX15 (Homo sapiens) (UniProt P16050).
T3 sequence (whole entry): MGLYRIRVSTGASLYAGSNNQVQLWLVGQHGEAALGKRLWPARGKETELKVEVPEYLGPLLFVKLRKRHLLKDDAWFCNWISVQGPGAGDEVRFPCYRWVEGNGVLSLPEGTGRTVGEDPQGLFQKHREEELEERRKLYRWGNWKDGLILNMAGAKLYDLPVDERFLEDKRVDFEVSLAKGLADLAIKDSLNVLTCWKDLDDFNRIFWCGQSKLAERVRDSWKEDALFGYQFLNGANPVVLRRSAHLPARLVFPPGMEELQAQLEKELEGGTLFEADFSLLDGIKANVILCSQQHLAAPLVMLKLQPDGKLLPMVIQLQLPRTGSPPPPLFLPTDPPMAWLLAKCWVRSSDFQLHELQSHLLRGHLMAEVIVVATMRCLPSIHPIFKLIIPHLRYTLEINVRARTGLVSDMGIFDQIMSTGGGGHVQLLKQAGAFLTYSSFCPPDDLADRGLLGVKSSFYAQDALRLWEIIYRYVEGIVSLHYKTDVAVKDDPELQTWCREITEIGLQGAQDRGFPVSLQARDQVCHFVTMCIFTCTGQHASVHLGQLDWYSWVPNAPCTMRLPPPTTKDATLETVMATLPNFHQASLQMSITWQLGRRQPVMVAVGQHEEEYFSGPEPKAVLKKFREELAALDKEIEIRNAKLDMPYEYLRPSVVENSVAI
Nature of the assay: Inhibition of 15-LOX-1 in human blood PMNL assessed as remaining activity by measuring 15-HETE synthesis at 10 uM. In a few lines:
as §2

In assay [6] the target is T4, Polyunsaturated fatty acid 5-lipoxygenase (Homo sapiens, UniProt P09917).
T4 sequence (P09917 whole entry): T1 sequence (whole entry)
Nature of the assay: Inhibition of human recombinant 5-LOX expressed in Escherichia coli BL21 incubated for 10 mins in presence of arachidonic acid by RP-HPLC based cell-free assay. An outline of the steps:
as §3

In assay [7] the target is T4, Polyunsaturated fatty acid 5-lipoxygenase. Nature of the assay: Inhibition of 5-LOX in A23187-stimulated human blood PMNL assessed as reduction in lipoxygenase products formation in presence of arachidonic acid pre-incubated for 15 mins followed by stimulation with A23187 for 10 mins by RP-HPLC based cell based assay. In a few lines:
as §1

Assay [8] shares this target. Description: Inhibition of 5-LOX in A23187-stimulated human blood PMNL assessed as reduction in lipoxygenase products formation pre-incubated for 15 mins followed by stimulation with A23187 for 10 mins by RP-HPLC based cell based assay. An outline of the steps:
as §1

For assay [9] the target is unchanged. Description: Inhibition of human 5-LOX by intact cell based assay.
Assay [10] concerns the target T1, Polyunsaturated fatty acid 5-lipoxygenase (Homo sapiens). Description: Potency index, ratio of IC50 for human 5-LOX by intact cell based assay to IC50 for human 5-LOX by cell free assay.
In assay [11] the target is T4, Polyunsaturated fatty acid 5-lipoxygenase. Description: Inhibition of human 5-LOX by cell free assay.
The species named for assay [12] is Homo sapiens. Nature of the assay: Selectivity index, ratio of inhibition for […] in human blood PMNL to IC50 for 5-LOX in human blood PMNL.
For assay [13], the species on record is Homo sapiens. Nature of the assay: Selectivity index, ratio of inhibition for 12-LOX in human blood PMNL to IC50 for 5-LOX in human blood PMNL.

As a reminder, the pIC50 is the IC50 on a negative log10 scale, so that one unit is a factor of ten. Consider `CCCCCCC1=C(O)C(=O)C=C(OC)C1=O`, for which the Activity came out at 64.1% in assay [1]; 44.5% in [2]; 71.1% in assay [3]; 68.9% in [4]; 65.8% in assay [5]. The pIC50 in assay [6], in [7] and in [8] was under 5.00 in each case.
In the case of `CCCCCCCCCCCC1=C(O)C(=O)C=C(O)C1=O` [EMBELIN], the pIC50 is 6.10 in assay [9]; 7.22 in assay [6]; 5.46 in [7]; 7.22 in assay [11]; 5.77 in [8]. Moreover, the Ratio IC50 in assay [10] turned out to be 13. The Activity turned out to be 74.9% in [2] and 91.5% in assay [5].
With `CCCCCCCCCCCCC1=C(OC)C(OC)=CC(=O)C1=O`, the figures for the Activity in assay [2] and in assay [5] were 135% and 133%, respectively. In addition, the Selectivity Index in the assay listed under Homo sapiens [12] and in the assay filed under Homo sapiens [13] was over 66 throughout. Moreover, the pIC50 is 6.89 in assay [6], 6.82 in [7] and 7.54 in assay [8].
As to `CCCCCCCCCCC1=C(OC)C(OC)=CC(=O)C1=O`, the Activity in assay [2] came to 133%; in assay [5], 148%. Moreover, the Selectivity Index in the assay filed under Homo sapiens [12] and in the assay filed under Homo sapiens [13] was over 66 each time. For the same molecule, the pIC50 was 6.89 in assay [6], 7.15 in [7] and 7.40 in [8].
Take `CCCCC1=C(O)C(=O)C=C(O)C1=O`: the Activity in assay [1] was found to be 92.8%; in assay [2], 93.3%; in assay [3] it was 65.4%; in assay [4] it was 93.5%; in assay [5], 82.3%. Moreover, the pIC50 in assay [6], in assay [7] and in assay [8] was under 5.00 each time.
In the case of `CCCCCCCCCCCCCC1=C(OC)C(OC)=CC(=O)C1=O`, the Activity was determined as 78.5% in assay [2] and 137% in [5]. The Selectivity Index in the assay filed under Homo sapiens [12] and in the assay filed under Homo sapiens [13] was over 66 each time. Besides, the pIC50 was 7.10 in assay [6], 7.30 in [7] and 6.92 in [8].
Turning to `CCCCC1=C(O)C(=O)C=C(OC)C1=O`, the Activity in assay [1] worked out at 95.7%; in assay [2], 91.2%; in assay [3], 70.5%; in [4], 86%; in [5] it was 112%. The negative-log IC50 (pIC50) in [6], in assay [7] and in [8] was under 5.00 throughout.
For the molecule `CCCCCCCCCCCC1=C(OC)C(OC)=CC(=O)C1=O`, the Activity was 236% in assay [2] and 105% in [5]. Further, the Selectivity Index in the assay filed under Homo sapiens [12] and in the assay listed under Homo sapiens [13] was over 66 throughout. Also, the results for the negative logarithm of the IC50 (pIC50) in assay [6], in assay [7] and in assay [8] were 7.05, 7.00 and 7.22, respectively.
